# Test results as given in ChEMBL document CHEMBL1126554, “Synthesis of novel modified dipeptide inhibitors of human collagenase: beta-mercapto carboxylic acid derivatives” (J Med Chem, 1993).
# Biological target: T1, Interstitial collagenase (Homo sapiens, UniProt P03956)
# T1 sequence (P03956 whole entry): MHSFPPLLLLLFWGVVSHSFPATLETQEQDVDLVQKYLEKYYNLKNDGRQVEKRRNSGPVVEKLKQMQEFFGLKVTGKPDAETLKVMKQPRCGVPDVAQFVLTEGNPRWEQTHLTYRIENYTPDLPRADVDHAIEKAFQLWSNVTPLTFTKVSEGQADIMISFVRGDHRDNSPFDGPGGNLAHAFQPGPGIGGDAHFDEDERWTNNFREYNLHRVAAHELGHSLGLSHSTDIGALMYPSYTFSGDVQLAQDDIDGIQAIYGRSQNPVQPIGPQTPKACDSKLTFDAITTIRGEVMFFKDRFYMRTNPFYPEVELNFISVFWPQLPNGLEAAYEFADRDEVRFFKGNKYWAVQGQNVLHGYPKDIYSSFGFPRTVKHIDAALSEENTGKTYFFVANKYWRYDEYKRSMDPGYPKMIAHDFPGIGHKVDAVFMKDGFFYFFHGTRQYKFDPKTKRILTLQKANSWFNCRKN
# Test: Inhibition of radiolabeled rat skin type I collagen degradation by purified human lung fibroblast collagenase.
# Method in brief: (§1)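 Trypsin-activated, semipurified enzyme from WI-38 lung fibroblast culture supernatants. 3H- or 14C-acetylated collagen (100 μg/tube) added at 4 °C, then 37 °C for 1000 min. Spun 12 000 rpm, 15 min, 4 °C. Supernatant peptides counted by scintillation. Enzyme set for 70% degradation.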
row,SMILES,IC50
1,CNC(=O)C[C@H](S)[C@@H](CC(C)C)C(=O)N[C@@H](Cc1ccc(OC)cc1)C(=O)NC,0.145 µM
2,CNC(=O)[C@H](Cc1ccc(OC)cc1)NC(=O)[C@H](CC(C)C)[C@@H](S)CC(=O)NC(CC(C)C)C(=O)OC(C)(C)C (some centres undefined),0.98 µM
3,CNC(=O)[C@H](Cc1ccc(OC)cc1)NC(=O)[C@H](CC(C)C)[C@@H](S)CC(N)=O,0.023 µM
4,CNC(=O)[C@H](Cc1ccc(OC)cc1)NC(=O)[C@H](CC(C)C)[C@@H](S)CC(=O)NCC(N)=O,0.032 µM
5,CNC(=O)[C@@H](NC(=O)C(CC(C)C)C(S)CC(=O)OC)C(C)OCc1ccccc1 (stereo in doubt; 57cd),0.013 µM
6,CNC(=O)[C@H](Cc1ccc(OC)cc1)NC(=O)[C@H](CC(C)C)[C@@H](S)CC(=O)N1CCN(C)CC1,0.12 µM
7,CNC(=O)[C@H](Cc1ccc(OC)cc1)NC(=O)[C@H](CC(C)C)[C@@H](S)CC(=O)NC(CC(C)C)C(=O)O (some centres undefined),0.83 µM
8,CNC(=O)[C@H](Cc1ccc(OC)cc1)NC(=O)[C@H](CC(C)C)[C@@H](S)CC(=O)OC(C)(C)C,0.01 µM
9,CNC(=O)[C@H](Cc1ccc(OC)cc1)NC(=O)[C@H](CC(C)C)[C@@H](S)CC(=O)NCC(=O)O,0.027 µM
10,CNC(=O)[C@H](Cc1ccc(OC)cc1)NC(=O)[C@H](CC(C)C)[C@H](CC(=O)OC)SC(C)=O,0.044 µM
11,CNC(=O)[C@H](Cc1ccc(OC)cc1)NC(=O)[C@H](CC(C)C)[C@@H](S)CC(=O)NCC(=O)OC(C)(C)C,0.28 µM
12,CNC(=O)[C@H](Cc1ccc(OC)cc1)NC(=O)[C@H](CC(C)C)[C@@H](S)CC(=O)O,0.025 µM

# Results, then the molecule that gave them:
row,IC50,SMILES
1,0.19 µM,COC(=O)C[C@H](S)[C@@H](CC(C)C)C(=O)N[C@@H](Cc1ccccc1)C(N)=O (stereo in doubt; 58cd)
2,0.002 µM,CNC(=O)[C@H](Cc1ccccc1)NC(=O)[C@H](CC(C)C)[C@@H](S)CC(=O)OC
3,0.003 µM,CNC(=O)[C@@H](NC(=O)C(CC(C)C)C(S)CC(=O)OC)C(C)OCc1ccccc1 (stereo in doubt; 57ab)

# Biological target: T1, Interstitial collagenase
# Test: Inhibition of rat skin type I collagen degradation by purified human lung fibroblast collagenase
# Method in brief: as §1, with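 “supernatants. Compounds sonicated into MeOH and serially diluted; some runs had β-mercaptoethanol at 9.6×10^-5 M final.” for “supernatants.”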
row,SMILES,IC50
1,CNC(=O)[C@H](Cc1c[nH]c2ccccc12)NC(=O)[C@H](CC(C)C)[C@H](CC(=O)OC)SS[C@@H](CC(=O)OC)[C@@H](CC(C)C)C(=O)N[C@@H](Cc1c[nH]c2ccccc12)C(=O)NC,0.022 µM
2,CNC(=O)[C@H](Cc1ccc(OC)cc1)NC(=O)C(CC(C)C)C(C)S (some centres undefined),0.017 µM

# Next, values leading:
row,IC50,SMILES
1,0.019 µM,CNC(=O)[C@H](Cc1c[nH]c2ccccc12)NC(=O)[C@H](CC(C)C)[C@H](CC(=O)OC)SC(C)=O
2,0.012 µM,CNC(=O)[C@H](Cc1c[nH]c2ccccc12)NC(=O)[C@@H](CC(C)C)[C@H](S)CC(=O)OC
3,0.0025 µM,CNC(=O)[C@H](Cc1c[nH]c2ccccc12)NC(=O)[C@H](CC(C)C)[C@@H](S)CC(=O)OC
4,0.81 µM,CNC(=O)[C@H](Cc1c[nH]c2ccccc12)NC(=O)C(CC(C)C)C(S)CC(=O)OC (stereo in doubt; 56b)
5,0.73 µM,CNC(=O)[C@H](Cc1c[nH]c2ccccc12)NC(=O)C(CC(C)C)C(S)CC(=O)OC (stereo in doubt; 56c)

# Biological target: T1, Interstitial collagenase
# Test: Inhibition of rat skin type I collagen degradation by purified human lung fibroblast collagenase without beta-mercaptoethanol
# Method in brief: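 β-Mercaptoethanol omitted. Enzyme was trypsin-activated, semipurified collagenase from WI-38 fibroblast culture supernatants. Compounds sonicated into MeOH, serially diluted. Collagen 3H- or 14C-acetylated, 100 μg/tube, added to tubes cooled to 4 °C. Incubated 37 °C for 1000 min, centrifuged 12 000 rpm for 15 min at 4 °C. Soluble supernatant peptides counted by liquid scintillation.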
row,IC50,SMILES
1,0.021 µM,CNC(=O)[C@H](Cc1c[nH]c2ccccc12)NC(=O)[C@H](CC(C)C)[C@@H](S)CC(=O)OC
2,1.4 µM,CNC(=O)[C@H](Cc1c[nH]c2ccccc12)NC(=O)[C@H](CC(C)C)[C@H](CC(=O)OC)SS[C@@H](CC(=O)OC)[C@@H](CC(C)C)C(=O)N[C@@H](Cc1c[nH]c2ccccc12)C(=O)NC
